# Measured values from ChEMBL document CHEMBL1122141, “Potential radiosensitizing agents. 4. 2-Nitroimidazole nucleosides” (J Med Chem, 1982).
# What was measured:
# [1] = Partition coefficient of the compound; type: ADME; conditions: octanol/water
# V79 [2] = assay: In vitro radiosensitizing activity against V-79 hypoxic cells was determined in the presence of the sensitizer under nitrogen at a concentration of 1.0 mM; type: functional, Cricetulus griseus
# In short: (§1)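 Asynchronous monolayer V-79 Chinese hamster cells from exponential cultures, plated in dishes and made hypoxic by purging sealed containers with 95% nitrogen/5% CO2. Drug exposure was 1 h at 37 °C under hypoxia, followed by cobalt-60 irradiation (~240 rad/min, 400–2700 rad). Colonies were grown 6 days at 37 °C, then fixed in ethanol, stained with methylene blue and counted. SER = D0 of hypoxic controls / D0 of drug-treated hypoxic cells.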
# V79 [3] = assay: In vitro radiosensitizing activity against V-79 hypoxic cells was determined in the presence of the sensitizer under nitrogen at a concentration of 0.5 mM; type: functional, Cricetulus griseus; in short: as §1
# V79 [4] = assay: In vitro radiosensitizing activity against V-79 hypoxic cells was determined in the presence of the sensitizer under nitrogen at a concentration of 0.25 mM; type: functional, Cricetulus griseus; in short: as §1
# V79 [5] = assay: In vitro radiosensitizing activity against V-79 Hypoxic cells was determined in the presence of the sensitizer under nitrogen at a concentration of 0.1 mM; type: functional, Cricetulus griseus; in short: as §1
# V79 [6] = assay: In vitro radiosensitizing activity against V-79 hypoxic cells was determined in the presence of the sensitizer under nitrogen at a concentration of 0.05 mM; type: functional, Cricetulus griseus; in short: as §1
SMILES,Partition coefficient [1],SER (V79 [2]; in the assay text read “0.01 mM” for “1.0 mM”),SER (V79 [3]),SER (V79 [4]),SER (V79 [2]),SER (V79 [5]),SER (V79 [6])
O=C(OC[C@H]1O[C@@H](n2ccnc2[N+](=O)[O-])[C@H](OC(=O)c2ccccc2)[C@@H]1OC(=O)c1ccccc1)c1ccccc1,15.66,1,–,–,–,–,–
O=[N+]([O-])c1nccn1C1SC(CO)C(O)C(O)C1O (stereo not drawn),0.22,–,1.4,1.2,1.7,–,–
O=[N+]([O-])c1nccn1C1OC(CO)C(O)C(O)C1O (stereo not drawn),0.04,–,–,–,1,–,–
CC(=O)OCC1OC(n2ccnc2[N+](=O)[O-])C(OC(C)=O)C(OC(C)=O)C1OC(C)=O (stereo not drawn),3.31,–,–,–,–,1.2,–
COC(=O)C1(n2ccnc2[N+](=O)[O-])CC(OC(C)=O)C(NC(C)=O)C(C(OC(C)=O)C(COC(C)=O)OC(C)=O)O1 (stereo not drawn),2.56,–,1.4,1.2,1.6,–,–
CC(=O)OCC1SC(n2ccnc2[N+](=O)[O-])C(OC(C)=O)C(OC(C)=O)C1OC(C)=O (stereo not drawn),4.22,–,–,–,–,–,1.1
O=[N+]([O-])c1nccn1C1O[C@H](CO)[C@@H](O)[C@H]1O (stereo partly drawn),0.07,–,1.4,–,–,–,–
